# In the EternaBench riboswitch data:
# System: MS2 coat protein
# Experiment: apparent Kd, MS2 coat protein; higher = weaker binding; RNA-MaP array; FMN 200 µM where present
# Method in brief: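 Stalled E. coli RNA polymerase transcribed each design on Illumina sequencing-chip clusters. The clusters were titrated with SNAP-549-labelled MS2 coat protein, starting at 0.7 or 1.5 nM and doubling up to 3 µM, first without ligand and then with constant ligand, in 100 mM Tris-HCl pH 7.5, 80 mM KCl, 4 mM MgCl2, BSA, DTT, yeast tRNA and Tween-20. Green signal was normalised to red-channel RNA signal and to the control-cluster median Fmax. The apparent Kd is the median of filtered binding-curve fits made for each cluster.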
# [1] = designed as: ON switch for flavin mononucleotide, no ligand
# [2] = ligand present: flavin mononucleotide, designed as: ON switch for flavin mononucleotide
# [3] = designed as: OFF switch for flavin mononucleotide, no ligand
# [4] = ligand present: flavin mononucleotide, designed as: OFF switch for flavin mononucleotide
Sequence,apparent Kd [1],apparent Kd [2],apparent Kd [3],apparent Kd [4]
UUCAAAUUCGUAGGAUAUGUAUAUAAUUUCUACAUGAGGAUCACCCAUGUUACCAUUUUUUAGUGACAGAAGGACGUAAUCUAA,211 nM,47.6 nM,–,–
UUGGACGUCGUAGGAUAUGUAGGAUAUUCCUACAUGAGGAUCACCCAUGUUGACAUGGAAGAAGGACAGAAGUACGAUGUCCAU,–,5.6 nM,–,–
UUGGACGUCGUAGGAUAUGUAGGAUAUUCCUACAUGAGGAUCACCCAUGUUGACAUGGAAGAAGGACAGAAGGACGGUGUCCAU,241 nM,4.54 nM,–,–
CUCUUGUUAGGAUAUCAAACCGGCGGCGGAGCCGCCGGAAGUGAGAAGGGACAUGAGGAUCACCCAUGUAAGAA,–,–,71.5 nM,312 nM
GCGUUCUUGUAGAAGGUACUUUCAACAUCUUAUAAACGCUAGACACAUGAGGAUCACCCAUGUUGUAAGGAUAUACAUGAACGC,11.3 nM,10.9 nM,–,–
GGACGGUUAGUGAGGAUAUGCUCUACCUCGGUAGAGCAGAAGGCACAUGAGGAUCACCCAUGUGAUAACUGUUC,–,–,18.6 nM,21.8 nM
ACGUUCAAAGGAUAUACAUGAGGAUCACCCAUGUCCGUCAUGCAAGCGACGGUUUGCUGUAGAAGGUUGAACGC,–,–,22.4 nM,114 nM
UGUAUGUAGGCAGGAUAUACAUGAAUAUAUAUGAUGUAGUAUGAUGUAACAUGAGGAUCACCCAUGUAGAAGGGCCAGUGUAUG,–,–,77.8 nM,129 nM
UCUACAUAAAUUCAUCAAUACAGAAAGGAUAUGAGAUACAUGAGGAUCACCCAUGUGCAUGGGAAUUAGAAGGUUCAAUUAGCU,–,–,94.2 nM,58.6 nM
AAACCUAUAGGAUAUACAUGAGGAUCACCCAUGUUGCGAUUUUUUAGGUAACAGAUCCGUAGAAGGGUAGGGCA,–,–,29.7 nM,46.9 nM
ACUUAGUACAAUUUAGAUCUACAUGAGGAUCACCCAUGUACUGAGGAUAUCAGCUCGAAUAGAGCUGAGAAGGCAGAAGUACUU,245 nM,53.5 nM,–,–
GUAGCUAGUAAAGGAUAUUAGUGUGUGUAAUAUUGAGAAGGUUACAUGAGGAUCACCCAUGUGAUCAAUCACUGUUAAGGUUGC,–,–,6.29 nM,6.33 nM
AGGUCGAGUGUGAGGAUAUUGACCGGACGACCCAUCGAGAAGGCACAUGAGGAUCACCCAUGUGAUUCAGCUCA,–,–,15 nM,17.1 nM
GUCAGCUCGUGAGGAUAUACAUGUGCUGGAUACAGCACUAUUAUGUUCACAUGAGGAUCACCCAUGUAGAAGGCACGAGCUGAU,–,–,16.2 nM,21.7 nM
AUAAAGCGAGGAUAUCGCGCGGAGUACAUGAGGAUCACCCAUGUGGUCCGCAGUCCUGCGCGAGAAGGCGCAUUCC,–,–,138 nM,54.2 nM
GUUUCGUGAGGAUAUGUGGCUUCGAUCGUGCGAUCGAGGCUACAGAAGGCACAUGAGGAUCACCCAUGUUCCUC,–,–,45.2 nM,612 nM
UUGGACGUCGUAGGAUAUGUAGGAUAUUCCUACAUGAGGAUCACCCAUGUUGACAUGGAAGAAGGACAGAAGCACGAUGUCCAU,199 nM,5.35 nM,–,–
UGACACAUGAGGGUCUCCCUUGACAUGAGGAUCACCCAUGUGCAGGAUAUACGUGUGAUGGUAUAGUAGAAGGGCACUCUAUGU,–,–,30.6 nM,40.5 nM
CCUCUACAUGAGGAUCACCCAUGUGAGGAUAUCUCGGAAAAGCCACUUAAGGUACUCCAGAGAAGGCACGUGUA,–,–,14.6 nM,23.7 nM
CUUUUGUGAGGAUAUCAGUAGUAAAUUAAUAAAAUUACUACUGAGAAGGCACAUGAGGAUCACCCAUGUUCCUU,–,–,14.5 nM,29.5 nM
GCCGUAAGUGUGAGGAUAUACCUAUGGAUACAUAGGUAGAAGGCACAUGAGGAUCACCCAUGUCCUUAAUCGGC,–,–,247 nM,267 nM
UGGACCGAGCUGUCGGUUGGCUCUUAGGAUAUGACAUGAGGAUCACCCAUGUGGGAUCUAAAUUGUCAGAAGGAGGGUUCUGGG,–,–,48.3 nM,40.3 nM
GCCAACUUAUGAGGAUAUGGCACCUUAUUGGUGCCAGAAGGCAUGUCUCUUGACAUGAGGAUCACCCAUGUAUUAUAGUUGGCA,421 nM,158 nM,–,–
GUAGAACAUGAGGAUCACCCAUGUGAAGACGCAUGAGGAUAUAUACGUAAAUAGCAUACGAUAGAAGGCAUGAUAA,51.8 nM,26.8 nM,–,–
AUAAUUUUAUAUAUCAUUUUAAUCAGAAGGCAUAACAUGAGGAUCACCCAUGUAAAUUAAUGUUAUGAGGAUAUGAUUUGGUUA,–,–,26.1 nM,147 nM
CGUGUCGCAUGAGGAUAUGGUCAGCUUUGCUGACCAGAAGGCAUGUCAAUAGACAUGAGGAUCACCCAUGUAGUAAAGACACGA,416 nM,33.9 nM,–,–
CAGCUACCCAGUAUGGGUUUUUGUACAGAAGGCCAGGUACAUGAGGAUCACCCAUGUAAAGAUAUGGAGGAUAUGUUAGUGUAU,29.1 nM,8.08 nM,–,–
UUAAAAGUGACAUGAGGAUCACCCAUGUGAAUUAGUAGUAGCAGAAGGCACGUGGGAAGACCAAGUGAGGAUAUGUAGCUUUAA,515 nM,44 nM,–,–

Sequence,apparent Kd [1],apparent Kd [2],apparent Kd [3],apparent Kd [4]
UCCUUAAACACAGGAUAUCCUGCCGUACAUGAGGAUCACCCAUGUCCGGUCGGAGAAGGGUGGCGAAGGUAUGUGCGAAUUAAG,8.23 nM,5.41 nM,–,–
AUGGUCAAGUGUGAGGAUAUCCAUGCUCCCACAUGAGGAUCACCCAUGUCUUAAAGGGCGUAAAGGGAGAAGGUACGAACGCCAC,34.3 nM,27.8 nM,–,–
CUUGUGUAAGGAUAUCGAGUAGAACGCUCGAGUUCUGAGCUCGAGAAGGUACAUGAGGAUCACCCAUGUUAAAA,–,–,40.1 nM,66.2 nM
UAAGUUUAGGUAGGAUAUACUUUAAAUUUCUCUAUCCAUACAUGAGGAUCACCCAUGUUUACAUUGUAGAAGGACCACUAUGUU,–,–,24.6 nM,20.4 nM
GCGGGUAAAGCAGGAUAUCUAAUGUCACGGAAACAUGAGGAUCACCCAUGUAGAGAAGGGCUAAGUCAUACAAUUCGAAUUUGC,–,–,9.04 nM,8.24 nM
UUAUUUAGUGUGAGGAUAUGCUGGUCCAUAGAUCAGCAGAAGGCACAUGAGGAUCACCCAUGUAAUAUAUUAAU,–,–,26.5 nM,202 nM
AUGGUUGUCGUAGGAUAUGUAGGAUAUUCCUACAUGAGGAUCACCCAUGUUCGCAUGGAAGAAGGACAGAAGGACGAUAACCAC,1310 nM,8.46 nM,–,–
AUUAACUACAUAGGAUAUUGAUACAUGAGGAUCACCCAUGUCACCCAUUUAUAUAUUAAUAUUGACAAGAAGGAUGUGGUUACA,13.1 nM,6.13 nM,–,–
AAUAUGUUGCAGAAGGUUAUUUUUAUAACGAUCCAUUUGACAUGAGGAUCACCCAUGUAAUUGAUGAAGGAUAUGCAAUAUAUU,–,–,6.42 nM,7.18 nM
GAUAGAGAGCAGGAUAUCUUGGAUAAGUAUUGUAGAGAAGGGCUCACAUGAGGAUCACCCAUGUGGUCCUAGAU,–,–,14.2 nM,34.2 nM
AAAAAGAUAGGAUAUACAUGAAAAAAAAAAAAAAAAAAAAGACAUGAGGAUCACCCAUGUAGAAGGGUCAAAAA,–,–,133 nM,124 nM
GGUAUCUCCAGUGAGGAUAUGCGGCGUAGAACAUGAGGAUCACCCAUGUCCUUCGAAUGGGUUACGCAGAAGGCACUACGGUACC,36.6 nM,16.6 nM,–,–
GGUCGAAAGUAAGGAUAUGCCUAGGAAACCUAGGCAGAAGGUACAUGAGGAUCACCCAUGUUAACGCAAAGCGAAUAAACGACC,–,–,18.6 nM,27.4 nM
CUUUUGUGAGGAUAUCAGUAGUAAAUAAAUAUAAUUACUACUGAGAAGGCACAUGAGGAUCACCCAUGUUCCUC,–,–,39.7 nM,274 nM
CAGUACUGAGGAUAUACAUGAGGAUCACCCAUGUGUUCCAGCUAGGAAACUAGCAAGAGUAGAAGGCAGUACUG,–,–,23.7 nM,459 nM
GCGUCAGAAUUAAUUGUGACAGGCAGAAGGCUAUAUCUUAUGUCAGACAUGAGGAUCACCCAUGUAGAGGAUAUGCAGUUACAC,–,–,10.6 nM,17.9 nM
UGUGAGAUGAUGUUAGAUAGGAGAACAUGAGGAUCACCCAUGUAGGAUAUUCAAAGACGAAGAUAGAAGAAGGACAUAGGUAUC,–,–,30.3 nM,78.2 nM
GUCAGCUCGUGAGGAUAUACAACACUGCUUCGGCACUGUAUUAAGAUCACAUGAGGAUCACCCAUGUAGAAGGCACGAGCUGAU,–,–,8.62 nM,104 nM
UGUUGUAUUACAGGAUAUCUAUGAUUUUUGUUUAGAGAAGGGUAUUCACAUGAGGAUCACCCAUGUAUAUACGAGGAAGUUGUG,60.3 nM,74.7 nM,–,–
CGCAUGCGUAGUAUUAGUUGCUGACAGGAUAUGACAUGAGGAUCACCCAUGUUUAUUAAGAAGAUUCAGAAGGGUCACGUUGCG,–,–,6.87 nM,5.8 nM
AACAGUACAGGAUAUACAUGAGGAUCACCCAUGUGAGAAUUAAGUGGAAAACCACAAAGUAGAAGGGUACUGGA,–,–,29.8 nM,269 nM
AAAUGCCUGUCGAUGCUCGACAUGAGGAUCACCCAUGUAUAGCAGGAUAUGCAGAACUGACUCGUGCAGAAGGGCUAUACCUAC,–,–,17.8 nM,37.4 nM
UUGUAAUGAUUAGGAUAUUAUUAAUAGAACUUUAUGAUAUACAUGAGGAUCACCCAUGUUACUUAUAAGAAGGAAUCGUAUUAU,–,–,21.2 nM,16.8 nM
CUAUGACGAAUAGGAUAUUCGAUCAAAAGGAUAGAAGAAGGGUUACAUGAGGAUCACCCAUGUAUGCACAUGAGGAUCCCUUAG,–,–,193 nM,219 nM
CACUCGUGUCUAGGAUAUGAGUGACAAGCGCGAGAUUUCCUCGCCGCUAGCUCAGAAGGAGACAUGAGGAUCACCCAUGUAAGG,–,–,90 nM,24.4 nM
AUACCACGAGGAUAUCGUCUAUUCCACAUGAGGAUCACCCAUGUUAUCCAUGUUUCGUUUCGAGAAGGCGUGUUUU,–,–,59.3 nM,41.5 nM
GUCGGAAACGACAAAGUAGCAUAGGAGGAUAUUCAUUAAAACAUGAGGAUCACCCAUGUAAAUUGGGAGAAGGCCUAUGCUACA,17.8 nM,5.26 nM,–,–
